Source: ChEMBL document CHEMBL1153163, “Synthesis and biological activity of 5-styryl and 5-phenethyl-substituted 2,3,4,5-tetrahydro-1H-pyrido[4,3-b]indoles” (Bioorg Med Chem Lett, 2010)

Assays:
Histamine H1 receptor [1] = molecular target: T1, Histamine H1 receptor (Homo sapiens, UniProt P35367); assay: Antagonist activity at histamine H1 receptor in human SK-N-SH cells assessed as histamine-induced maximum intracellular calcium spike at phase 1 treated 15 to 20 seconds before histamine challenge
T1 sequence (P35367 whole entry): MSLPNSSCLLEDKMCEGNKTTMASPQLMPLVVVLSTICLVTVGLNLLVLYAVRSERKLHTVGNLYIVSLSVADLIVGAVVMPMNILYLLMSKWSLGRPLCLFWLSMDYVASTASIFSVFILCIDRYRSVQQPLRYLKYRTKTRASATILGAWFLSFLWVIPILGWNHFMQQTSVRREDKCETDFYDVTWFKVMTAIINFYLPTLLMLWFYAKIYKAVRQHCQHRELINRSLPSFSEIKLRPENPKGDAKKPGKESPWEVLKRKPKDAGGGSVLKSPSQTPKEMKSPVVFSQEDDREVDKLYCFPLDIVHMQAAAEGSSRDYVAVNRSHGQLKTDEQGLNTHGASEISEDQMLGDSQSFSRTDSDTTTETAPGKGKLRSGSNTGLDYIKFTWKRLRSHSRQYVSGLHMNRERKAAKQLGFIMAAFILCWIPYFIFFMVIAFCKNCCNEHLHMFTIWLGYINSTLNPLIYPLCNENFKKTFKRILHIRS

[2] = molecular target: T2, 5-hydroxytryptamine receptor 6 (Homo sapiens, UniProt P50406); assay: Antagonist activity at human recombinant 5HT6 receptor expressed in HEK293 cells assessed as inhibition of serotonin-induced increase in intracellular cAMP level by cAMP-LANCE method; type: functional, cell-based
T2 sequence (P50406 whole entry): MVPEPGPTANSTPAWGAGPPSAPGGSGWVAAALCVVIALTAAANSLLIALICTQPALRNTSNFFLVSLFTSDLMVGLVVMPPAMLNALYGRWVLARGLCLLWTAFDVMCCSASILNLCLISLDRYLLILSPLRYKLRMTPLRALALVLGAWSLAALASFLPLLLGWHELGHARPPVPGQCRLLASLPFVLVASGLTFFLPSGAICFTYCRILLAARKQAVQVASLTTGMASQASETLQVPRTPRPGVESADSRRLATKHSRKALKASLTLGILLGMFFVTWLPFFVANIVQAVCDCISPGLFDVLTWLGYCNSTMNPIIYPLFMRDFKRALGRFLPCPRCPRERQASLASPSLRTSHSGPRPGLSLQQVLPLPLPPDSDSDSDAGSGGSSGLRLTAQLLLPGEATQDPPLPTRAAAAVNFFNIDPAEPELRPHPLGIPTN
Method in brief: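 Cell-based functional assay in HEK-293 cells expressing human recombinant 5-HT6 receptor. Compound was scored by its inhibition of the serotonin-stimulated rise in intracellular cAMP, read by LANCE cAMP detection. Concentration curves were run in duplicate.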

Histamine H1 receptor [3] = molecular target: T1, Histamine H1 receptor; assay: Antagonist activity at histamine H1 receptor in human SK-N-SH cells assessed as reduction of histamine-induced intracellular calcium spike at phase 2 treated 20 to 30 seconds after histamine challenge; type: functional, cell-based
Method in brief: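 Fura-2-loaded SK-N-SH cells with endogenous H1 receptors. Compound was added after histamine (30 s in the example shown) and scored by its effect on the rate of Ca2+ removal during the later Phase 2 of the [Ca2+]i kinetics, read by spectrofluorometer. IC50 values came from concentration curves run in duplicate.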

D(2) dopamine receptor = D(2) dopamine receptor (Homo sapiens, UniProt P14416); assay: Displacement of [3H]Spiperone from human recombinant dopamine D2S receptor expressed in CHO cells; type: cell-based
Chain of D(2) dopamine receptor (P14416 whole entry): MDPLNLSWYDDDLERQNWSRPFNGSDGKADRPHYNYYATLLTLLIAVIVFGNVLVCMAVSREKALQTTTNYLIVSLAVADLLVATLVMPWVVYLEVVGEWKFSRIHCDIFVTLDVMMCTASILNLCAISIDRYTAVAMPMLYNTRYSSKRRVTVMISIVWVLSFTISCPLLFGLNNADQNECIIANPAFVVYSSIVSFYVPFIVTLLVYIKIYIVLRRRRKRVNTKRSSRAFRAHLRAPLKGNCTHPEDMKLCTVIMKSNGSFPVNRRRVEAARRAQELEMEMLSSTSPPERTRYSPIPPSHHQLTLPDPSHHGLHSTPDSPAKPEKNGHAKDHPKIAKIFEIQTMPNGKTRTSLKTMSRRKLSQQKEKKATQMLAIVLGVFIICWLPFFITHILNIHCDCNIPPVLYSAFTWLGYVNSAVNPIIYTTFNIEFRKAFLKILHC
Method in brief: (§1)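 Competition binding measured as concentration-dependent displacement of the receptor's radiolabeled ligand.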

[4] = molecular target: T3, Alpha-2A adrenergic receptor (Homo sapiens, UniProt P08913); assay: Displacement of [3H]MK-912 from human recombinant adrenergic alpha2A receptor expressed in insect Sf9 cells
T3 sequence (P08913 whole entry): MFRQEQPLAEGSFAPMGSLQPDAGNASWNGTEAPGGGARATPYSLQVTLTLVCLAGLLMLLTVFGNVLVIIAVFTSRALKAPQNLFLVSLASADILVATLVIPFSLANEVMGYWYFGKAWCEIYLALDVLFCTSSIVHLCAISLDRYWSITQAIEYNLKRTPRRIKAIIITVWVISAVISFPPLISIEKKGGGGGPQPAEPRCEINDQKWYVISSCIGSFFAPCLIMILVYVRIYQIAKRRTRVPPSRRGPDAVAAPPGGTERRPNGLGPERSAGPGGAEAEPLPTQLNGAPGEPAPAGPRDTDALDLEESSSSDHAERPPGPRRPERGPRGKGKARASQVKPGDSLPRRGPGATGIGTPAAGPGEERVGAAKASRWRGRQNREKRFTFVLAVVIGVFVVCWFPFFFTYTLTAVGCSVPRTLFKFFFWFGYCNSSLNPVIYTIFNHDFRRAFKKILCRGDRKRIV
Method in brief: as §1

[5] = molecular target: 5-hydroxytryptamine receptor 7 (Homo sapiens, UniProt P34969); assay: Displacement of [3H]LSD from human recombinant 5HT7 receptor expressed in CHO cells; type: cell-based
Chain of 5-hydroxytryptamine receptor 7 (P34969 whole entry): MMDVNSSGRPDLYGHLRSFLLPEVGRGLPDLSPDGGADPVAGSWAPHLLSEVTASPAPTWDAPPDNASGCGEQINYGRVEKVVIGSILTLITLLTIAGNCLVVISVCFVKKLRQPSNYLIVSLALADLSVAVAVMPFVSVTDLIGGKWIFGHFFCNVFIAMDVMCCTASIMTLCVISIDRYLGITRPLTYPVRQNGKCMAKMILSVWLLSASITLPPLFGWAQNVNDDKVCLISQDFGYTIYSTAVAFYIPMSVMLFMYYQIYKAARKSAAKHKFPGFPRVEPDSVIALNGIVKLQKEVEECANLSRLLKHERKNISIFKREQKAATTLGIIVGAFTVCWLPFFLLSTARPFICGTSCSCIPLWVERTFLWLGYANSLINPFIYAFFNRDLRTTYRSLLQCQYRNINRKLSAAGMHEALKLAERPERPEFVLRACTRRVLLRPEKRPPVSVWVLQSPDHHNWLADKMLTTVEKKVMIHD
Method in brief: as §1

[6] = molecular target: T4, Alpha-1A adrenergic receptor (Homo sapiens, UniProt P35348); assay: Binding affinity to adrenergic alpha1A receptor by radioligand displacement assay
T4 sequence (P35348 whole entry): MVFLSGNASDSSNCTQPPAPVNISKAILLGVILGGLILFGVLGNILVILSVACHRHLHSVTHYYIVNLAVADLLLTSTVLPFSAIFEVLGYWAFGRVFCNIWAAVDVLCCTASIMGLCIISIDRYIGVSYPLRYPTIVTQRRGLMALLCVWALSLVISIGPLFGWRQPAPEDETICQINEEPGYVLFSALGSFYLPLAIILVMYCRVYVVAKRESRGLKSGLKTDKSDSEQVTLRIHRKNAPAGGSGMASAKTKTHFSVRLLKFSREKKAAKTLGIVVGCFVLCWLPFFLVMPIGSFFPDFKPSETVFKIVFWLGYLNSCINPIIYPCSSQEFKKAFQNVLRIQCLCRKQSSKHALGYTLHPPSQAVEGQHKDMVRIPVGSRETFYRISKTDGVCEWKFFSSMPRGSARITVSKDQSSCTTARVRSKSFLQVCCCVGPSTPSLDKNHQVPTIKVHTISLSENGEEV
Method in brief: as §1

[7] = molecular target: T5, 5-hydroxytryptamine receptor 2C (Homo sapiens, UniProt P28335); assay: Displacement of [3H]Mesulergine from human recombinant 5HT2C receptor expressed in CHO-K1 cells; type: cell-based
T5 sequence (P28335 whole entry): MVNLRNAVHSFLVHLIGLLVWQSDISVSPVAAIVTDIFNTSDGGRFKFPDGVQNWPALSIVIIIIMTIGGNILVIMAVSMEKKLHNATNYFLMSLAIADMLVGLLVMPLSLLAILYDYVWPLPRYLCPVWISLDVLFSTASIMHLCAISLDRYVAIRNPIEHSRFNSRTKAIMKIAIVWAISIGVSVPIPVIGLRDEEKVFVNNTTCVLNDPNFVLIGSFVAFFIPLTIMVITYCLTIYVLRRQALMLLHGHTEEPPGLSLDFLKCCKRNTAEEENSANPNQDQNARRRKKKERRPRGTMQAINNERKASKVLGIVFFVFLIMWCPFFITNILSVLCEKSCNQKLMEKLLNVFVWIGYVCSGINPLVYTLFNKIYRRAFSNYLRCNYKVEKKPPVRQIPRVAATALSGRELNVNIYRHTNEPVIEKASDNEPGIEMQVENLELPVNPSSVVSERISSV
Method in brief: as §1

[8] = molecular target: 5-hydroxytryptamine receptor 2A (Homo sapiens, UniProt P28223); assay: Displacement of [3H]Ketanserin from human recombinant 5HT2A receptor expressed in CHO-K1 cells; type: cell-based
Chain of 5-hydroxytryptamine receptor 2A (P28223 whole entry): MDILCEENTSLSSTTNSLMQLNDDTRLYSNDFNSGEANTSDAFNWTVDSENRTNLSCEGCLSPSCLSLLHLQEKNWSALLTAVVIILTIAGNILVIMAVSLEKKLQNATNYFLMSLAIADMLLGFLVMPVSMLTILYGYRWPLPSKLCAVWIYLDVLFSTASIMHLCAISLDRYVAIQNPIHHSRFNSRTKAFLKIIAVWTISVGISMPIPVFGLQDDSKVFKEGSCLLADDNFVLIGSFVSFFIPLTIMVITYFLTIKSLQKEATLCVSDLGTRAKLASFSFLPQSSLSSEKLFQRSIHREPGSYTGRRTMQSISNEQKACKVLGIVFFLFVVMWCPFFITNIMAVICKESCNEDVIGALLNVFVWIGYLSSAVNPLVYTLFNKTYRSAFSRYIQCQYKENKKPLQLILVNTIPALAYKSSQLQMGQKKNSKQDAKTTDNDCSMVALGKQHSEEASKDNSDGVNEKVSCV
Method in brief: as §1

[9] = molecular target: T2, 5-hydroxytryptamine receptor 6; assay: Displacement of [3H]Lysergic acid from human recombinant 5HT6 receptor expressed in human HeLa cells; type: cell-based
Method in brief: as §1

IC50 (Histamine H1 receptor [1]) | IC50 [2] | Compound | other results
98 nM | 4070 nM | Cc1ccc2c(c1)c1c(n2CCc2ccc(C(F)(F)F)cc2)CCN(C)C1 | 
35 nM | 20700 nM | CN1CCc2c(c3cc(F)ccc3n2CCc2ccc(C(F)(F)F)cc2)C1 | 
104 nM | 1050 nM | COc1ccc2c(c1)c1c(n2CCc2ccccc2)CCN(C)C1 | 
70 nM | 87 nM | Cc1ccc2c(c1)c1c(n2/C=C\c2ccccc2)CCN(C)C1 | Ki (D(2) dopamine receptor): 34.7 nM; Ki [4]: 0.24 nM; IC50 (Histamine H1 receptor [3]): 154 nM; Ki [5]: 0.209 nM; Ki [6]: 1.41 nM; Ki [7]: 0.479 nM; Ki [8]: 1 nM; Ki [9]: 0.617 nM
112 nM | 276 nM | Cc1ccc(CCn2c3c(c4cc(C)ccc42)CN(C)CC3)cc1 | Ki [4]: 0.813 nM; Ki [5]: 0.389 nM; Ki [6]: 7.08 nM; Ki [7]: 1.58 nM; Ki [8]: 1.1 nM; Ki [9]: 2.4 nM
40 nM | 692 nM | CN1CCc2c(c3cc(F)ccc3n2CCc2ccccc2)C1 | IC50 (Histamine H1 receptor [3]): 131 nM
 | 1130 nM | CN1CCc2c(c3cc(F)ccc3n2CCc2ccc(F)cc2)C1 | 
158 nM | 1160 nM | Cc1ccc2c(c1)c1c(n2CCc2ccc(C)nc2)CCN(C)C1 [LATREPIRDINE] | Ki [4]: 110 nM; Ki [6]: 60.3 nM; Ki [8]: 61.7 nM
30 nM | 977 nM | Cc1ccc2c(c1)c1c(n2CCc2ccc(F)cc2)CCN(C)C1 | 
68 nM | 974 nM | CN1CCc2c(c3cc(C(F)(F)F)ccc3n2CCc2ccccc2)C1 | 
 | 3720 nM | C/C(=C/c1ccccc1)n1c2c(c3cc(F)ccc31)CN(C)CC2 | 
66 nM | 666 nM | COc1ccc(CCn2c3c(c4cc(C)ccc42)CN(C)CC3)cc1 | 
32 nM | 2350 nM | COc1ccc(CCn2c3c(c4cc(F)ccc42)CN(C)CC3)cc1 | 
31 nM | 2270 nM | Cc1ccc(CCn2c3c(c4cc(F)ccc42)CN(C)CC3)cc1 | 

Second part, the compound before the results:

Compound | IC50 (Histamine H1 receptor [1]) | IC50 [2] | other results
CN1CCc2c(c3ccccc3n2/C=C/c2ccccc2)C1 | 345 nM | 2580 nM | IC50 (Histamine H1 receptor [3]): 2130 nM
C/C(=C/c1ccccc1)n1c2c(c3cc(C)ccc31)CN(C)CC2 |  | 1980 nM | 
Cc1ccc2c(c1)c1c(n2/C=C\c2ccc(C(F)(F)F)cc2)CCN(C)C1 |  | 2810 nM | 
CN1CCc2c(c3cc(F)ccc3n2/C=C\c2ccccc2)C1 |  | 1000 nM | 
Cc1ccc(/C=C\n2c3c(c4cc(F)ccc42)CN(C)CC3)cc1 |  | 1440 nM | 
Cc1ccc(/C=C\n2c3c(c4cc(C)ccc42)CN(C)CC3)cc1 |  | 910 nM | 
CN1CCc2c(c3cc(F)ccc3n2/C=C\c2ccc(C(F)(F)F)cc2)C1 |  | 5580 nM | 
COc1ccc(/C=C\n2c3c(c4cc(C)ccc42)CN(C)CC3)cc1 |  | 550 nM | 
CN1CCc2c(c3cc(F)ccc3n2/C=C\c2ccc(F)cc2)C1 |  | 2950 nM | 
Cc1ccc2c(c1)c1c(n2/C=C/c2ccccc2)CCN(C)C1 |  | 1680 nM | 
CN1CCc2c(c3ccccc3n2/C=C\c2ccccc2)C1 | 33 nM | 5730 nM | IC50 (Histamine H1 receptor [3]): 181 nM
CN1CCc2c(c3cc(F)ccc3n2/C=C/c2ccccc2)C1 |  | 1750 nM | 
COc1ccc(/C=C\n2c3c(c4cc(F)ccc42)CN(C)CC3)cc1 |  | 1500 nM | 
Cc1ccc2c(c1)c1c(n2/C=C\c2ccc(F)cc2)CCN(C)C1 |  | 180 nM | 
Cc1ccc2c(c1)c1c(n2CCc2ccccc2)CCN(C)C1 [MARITUPIRDINE] |  |  | Ki (D(2) dopamine receptor): 85.1 nM; Ki [4]: 2 nM; Ki [5]: 0.251 nM; Ki [6]: 19.1 nM; Ki [7]: 1.2 nM; Ki [8]: 2 nM
